Experimental data published in ChEMBL document CHEMBL1909618, “Non-steroidal dissociated glucocorticoid agonists: indoles as A-ring mimetics and function-regulating pharmacophores” (Bioorg Med Chem Lett, 2011).

Key:
[1] = target: T1, Progesterone receptor (Homo sapiens, UniProt P06401); assay: Displacement of tetramethylrhodamine-labeled RU-486 from human recombinant progesterone receptor expressed in baculovirus infected insect cells by fluorescence polarization assay
T1 sequence (P06401 whole entry): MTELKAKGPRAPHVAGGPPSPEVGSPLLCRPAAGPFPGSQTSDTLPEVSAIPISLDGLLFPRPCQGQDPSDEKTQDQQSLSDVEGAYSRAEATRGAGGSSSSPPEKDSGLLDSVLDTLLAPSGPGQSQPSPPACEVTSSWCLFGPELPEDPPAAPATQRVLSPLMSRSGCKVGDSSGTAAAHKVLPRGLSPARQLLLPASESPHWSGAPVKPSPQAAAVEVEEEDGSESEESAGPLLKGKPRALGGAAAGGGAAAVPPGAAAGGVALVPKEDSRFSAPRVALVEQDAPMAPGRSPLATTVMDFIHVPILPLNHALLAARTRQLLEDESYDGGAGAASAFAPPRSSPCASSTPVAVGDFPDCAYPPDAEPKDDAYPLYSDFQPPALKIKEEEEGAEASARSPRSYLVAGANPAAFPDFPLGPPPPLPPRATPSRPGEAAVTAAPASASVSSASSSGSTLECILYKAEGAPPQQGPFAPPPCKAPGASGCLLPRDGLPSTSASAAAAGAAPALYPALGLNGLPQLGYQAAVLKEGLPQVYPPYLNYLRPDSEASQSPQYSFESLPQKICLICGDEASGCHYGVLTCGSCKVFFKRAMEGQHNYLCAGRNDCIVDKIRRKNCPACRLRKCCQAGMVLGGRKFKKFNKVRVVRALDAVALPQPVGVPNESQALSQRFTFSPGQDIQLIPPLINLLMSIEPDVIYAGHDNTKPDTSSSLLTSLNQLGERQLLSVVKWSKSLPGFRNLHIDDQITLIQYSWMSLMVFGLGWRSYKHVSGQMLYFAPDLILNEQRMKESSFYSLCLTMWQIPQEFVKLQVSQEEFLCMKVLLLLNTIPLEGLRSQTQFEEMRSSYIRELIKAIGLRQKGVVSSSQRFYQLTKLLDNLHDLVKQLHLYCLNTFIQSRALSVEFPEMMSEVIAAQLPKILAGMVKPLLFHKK
How it was run: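 Fluorescence polarization competition assays with recombinant human receptors in lysates of baculovirus-infected insect cells. Reactions contained 1% DMSO and ran 1 h at room temperature.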

[2] = organism: Homo sapiens; assay: Selectivity ratio of IC50 for human recombinant glucocorticoid receptor to IC50 for human recombinant mineralocorticoid receptor
[3] = tested on: Mus musculus; assay: Toxicity in B10.R3 mouse collagen-induced arthritis model assessed as change in body fat level at 30 mg/kg, po qd for 5 weeks relative to control; type: organism-based; set-up: dose 30 mg/kg, route oral; conditions: in vivo, 840 h
How it was run: (§1)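 Arthritic B10.RIII CIA mice were dosed orally once daily for 5 weeks. At day 35 they were anesthetized with ketamine (50 mg/kg) and xylazine (15 mg/kg). Body fat was assessed by whole-body density scan. Serum triglycerides were measured by enzymatic kit (Wako L-Type TG-H) and free fatty acids by NEFA-C. Results are expressed as % change versus vehicle and compared by t-test.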

[4] = AUC (infinity) in B10.R3 mouse at 30 mg/kg, po; type: ADME, organism-based; set-up: time infinity, dose 30 mg/kg, route oral; conditions: plasma
How it was run: (§2)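 Mouse PK: IV dose 1 mg/kg in PEG400/water (70:30); oral dose 30 mg/kg given as a suspension in 30% Cremophor. Values are the mean of 3 mice.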

[5] = target: T2, Glucocorticoid receptor (Homo sapiens, UniProt P04150); assay: Agonist activity at glucocorticoid receptor in human HeLa cells transfected with luciferase gene linked to MMTV promoter assessed as luciferase transactivation activity; type: functional, cell-based
T2 sequence (P04150 whole entry): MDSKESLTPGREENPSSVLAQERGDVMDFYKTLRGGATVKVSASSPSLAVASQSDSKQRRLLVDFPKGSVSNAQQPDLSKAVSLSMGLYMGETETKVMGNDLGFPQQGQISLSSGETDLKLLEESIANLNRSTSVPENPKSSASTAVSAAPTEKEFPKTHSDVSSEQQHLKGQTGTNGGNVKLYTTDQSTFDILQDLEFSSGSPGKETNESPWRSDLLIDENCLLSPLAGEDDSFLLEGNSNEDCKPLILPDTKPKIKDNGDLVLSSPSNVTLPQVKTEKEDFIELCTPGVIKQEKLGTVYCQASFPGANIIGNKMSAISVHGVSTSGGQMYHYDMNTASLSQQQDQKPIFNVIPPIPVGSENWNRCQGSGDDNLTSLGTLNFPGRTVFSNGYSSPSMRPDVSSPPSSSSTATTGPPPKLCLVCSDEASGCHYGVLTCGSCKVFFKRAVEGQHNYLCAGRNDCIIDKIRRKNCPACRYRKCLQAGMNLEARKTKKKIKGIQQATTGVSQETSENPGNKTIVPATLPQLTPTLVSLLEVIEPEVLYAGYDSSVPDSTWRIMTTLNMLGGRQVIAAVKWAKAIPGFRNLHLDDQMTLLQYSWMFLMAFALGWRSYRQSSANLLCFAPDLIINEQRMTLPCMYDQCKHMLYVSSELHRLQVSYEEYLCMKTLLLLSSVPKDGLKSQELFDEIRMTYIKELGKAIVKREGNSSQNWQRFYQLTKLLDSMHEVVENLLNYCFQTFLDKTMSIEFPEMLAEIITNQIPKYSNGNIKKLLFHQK

[6] = Volume of distribution at steady state in Sprague-Dawley rat at 2 mg/kg, iv; type: ADME, organism-based; set-up: dose 2 mg/kg, route intravenous; conditions: in vivo, read-out: Vdss
How it was run: (§3)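 Rat PK: IV dose 2 mg/kg in PEG400/water (70:30); oral dose 30 mg/kg in PEG400/H2O/Tween (80/18/2). Values are the mean of 3 rats.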

[7] = Clearance in Sprague-Dawley rat at 2 mg/kg, iv; type: ADME, organism-based; set-up: dose 2 mg/kg, route intravenous; conditions: in vivo; how it was run: as §3
[8] = tested on: Mus musculus; assay: Antiarthritic activity in B10.R3 mouse collagen-induced arthritis model assessed as AUC of disease progression inhibition at 30 mg/kg, po qd for 5 weeks; type: functional; conditions: B10.R3, 840 h
How it was run: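 B10.RIII mice immunized with porcine type II collagen plus complete Freund's adjuvant were enrolled at the first signs of arthritis. They were dosed orally once daily for 5 weeks; vehicle was 30% Cremophor RH. All four paws were scored 1–4 (maximum 16 per animal). Disease-score AUCs from 10 mice per group were compared with vehicle by Mann–Whitney test.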

[9] = Oral bioavailability in B10.R3 mouse at 30 mg/kg; type: ADME, organism-based; conditions: in vivo; how it was run: as §2
[10] = tested on: Mus musculus; assay: Antiinflammatory activity in po dosed mouse plasma assessed as inhibition of LPS-induced TNFalpha production administered 1 hr before LPS challenge measured after 1 hr; type: functional
How it was run: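 Mice received compound orally in Cremophor RH 1 h before LPS challenge. Plasma TNF-α was measured 1 h after challenge. n = 8 per group; doses were 3 and 10 mg/kg.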

[11] = AUC (infinity) in Sprague-Dawley rat at 30 mg/kg, po; type: ADME, organism-based; set-up: dose 30 mg/kg, route oral, time infinity; conditions: plasma; how it was run: as §3
[12] = tested on: Mus musculus; assay: Toxicity in B10.R3 mouse collagen-induced arthritis model assessed as change in serum triglyceride level at 30 mg/kg, po qd for 5 weeks relative to control; type: organism-based; set-up: dose 30 mg/kg, route oral; conditions: in vivo, 840 h; how it was run: as §1
[13] = tested on: Mus musculus; assay: Toxicity in B10.R3 mouse collagen-induced arthritis model assessed as change in serum free fatty acids level at 30 mg/kg, po qd for 5 weeks relative to control; type: organism-based; set-up: dose 30 mg/kg, route oral; conditions: in vivo, 840 h; how it was run: as §1
[14] = Oral bioavailability in Sprague-Dawley rat at 30 mg/kg; type: ADME, organism-based; conditions: in vivo; how it was run: as §3

COc1ccc(F)cc1C(C)(C)C[C@@](O)(Cc1cc2ccccc2[nH]1)C(F)(F)F
IC50 [1]: 207 nM

CC(C)(C[C@@](O)(Cc1cc2ccc(C#N)cc2[nH]1)C(F)(F)F)c1cc(S(C)(=O)=O)cc2c1OCC2
Ratio IC50 [2]: 100
Activity [3]: 6%
IC50 [1]: 745 nM
AUC(0-inf) [4]: 32700 ng·h/mL
EC50 [5]: > 2000 nM
Vd [6]: 7.7 L/kg
clearance [7]: 51 mL/min/kg
inhibition in vivo at 30 mg/kg [8]: 45%
bioavailability [9]: 26%
ED50 [10]: < 3 mg/kg
AUC(0-inf) [11]: 4850 ng·h/mL
Activity [12]: 11%
Activity [13]: 8%
bioavailability [14]: 51%
